Results on 18 molecules are retold here after ChEMBL document CHEMBL1123427, “Synthesis of thyrotropin-releasing hormone analogues. 2. Tripeptides structurally greatly differing from TRH with high central nervous system activity” (1986).

Usually inhibition in vivo stands for the relative decrease from the control value, in per cent. By ED50 is commonly meant the dose at which the effect has come halfway, by size or by number of responders. A low value points to an effect at a small dose.

Residues, ends and D or L forms follow the SMILES beside them.

The species named for assay [1] is Mus musculus. Nature of the assay: Reduction of hexobarbital induced sleeping time in mice. The assay is classed as functional.
The species named for assay [2] is Rattus norvegicus. Nature of the assay: Thyrotropin releasing activity (TSH) was evaluated by measuring the TSH response to the compound by radioimmunoassay in two doses in the rat. The assay is classed as functional. The method in brief: (§1)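 Rat two-point assay at 1 and 10 μg. TSH response is measured by radioimmunoassay. Compounds are dissolved in physiological saline (5 mL/kg), and controls receive the same volume of saline. n = 10 animals per treatment. Significance is given as p < 0.01 and p < 0.001.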

In assay [3] the test system is Rattus norvegicus. Nature of the assay: Ability of 80 mg/kg to inhibit the cataleptic effect of haloperidol in rat. It counts as functional.
Assay [4] is filed under the species Rattus norvegicus. Nature of the assay: Dose that inhibited cataleptic effect of haloperidol in rat by 50%. It counts as functional.
Assay [5] concerns Rattus norvegicus. Nature of the assay: Ability of 80 mg/kg to inhibit the cataleptic effect of haloperidol in rat; Potentiating effect. Also on record: dose 80 mg/kg. The assay is classed as functional, organism-based. The following applies: at 80 mg/kg.
For assay [6], the species on record is Rattus norvegicus. Nature of the assay: Doses that inhibited cataleptic effect of haloperidol in rat by 50%. The assay is classed as functional.
The species named for assay [7] is Rattus norvegicus. Nature of the assay: Thyrotropin releasing activity (TSH) was evaluated by measuring the TSH response to the compound by radioimmunoassay in two doses in the rat; np denotes Slightly significant but not parallel TSH response to the lower and upper dose s used. The assay is classed as functional, organism-based. The method in brief: as §1

On to `NC(=O)[C@@H]1CCCN1C(=O)[C@H](Cc1c[nH]cn1)NC(=O)[C@@H]1CCC(=O)N1` [PROTIRELIN], for which, in assay [1], the Sleeping time was found to be 24.8 min. Also, in assay [2], the Activity is 100%. Moreover, in assay [3], testing at 80 mg/kg gave an inhibition in vivo of 40%.

`CCC[C@H](NC(=O)[C@@H]1CCC(=O)N1)C(=O)N[C@@H](CC(C)C)C(N)=O` (HELM PEPTIDE1{[Glp].[Nva].L.[am]}$$$$V2.0) registered a Sleeping time in assay [1] of 43 min. The molecule also came in with an Activity in assay [2] of 0%. Besides, testing at 80 mg/kg in assay [3] gave an inhibition in vivo of 20%.

For the molecule `CC(C)C[C@H](NC(=O)[C@@H]1CCC(=O)N1)C(=O)N1CCCC[C@H]1C(N)=O` (HELM PEPTIDE1{[Glp].L.[O=C([C@@H]1CCCCN1[*:1])[*:2]].[am]}$$$$V2.0), in assay [4], the ED50 came out at 38.5 mg/kg. Further, the Sleeping time in assay [1] turned out to be 16.6 min. In assay [2], this molecule had an Activity of 7.2%.

In assay [1], `CC(C)C[C@H](NC(=O)[C@@H]1CSCN1)C(=O)N1CCC[C@H]1C(N)=O` (HELM PEPTIDE1{[O=C([C@@H]1CSCN1)[*:2]].L.P.[am]}$$$$V2.0) yielded a Sleeping time of 35 min. The same molecule came in with an Activity in assay [2] of 0%. The molecule also returned an inhibition in vivo at 80 mg/kg in assay [3] of 0%.

As for `CC(C)C[C@H](NC(=O)[C@@H]1CCC(=O)O1)C(=O)N1CCC[C@H]1C(N)=O`, in assay [1], the Sleeping time was found to be 36.8 min. This molecule also showed an inhibition in vivo at 80 mg/kg in assay [3] of 40%.

In turn, `CC(C)C[C@H](NC(=O)[C@@H]1CCC(=O)N1)C(=O)N1CSC[C@H]1C(N)=O` (HELM PEPTIDE1{[Glp].L.[O=C([C@@H]1CSCN1[*:1])[*:2]].[am]}$$$$V2.0) gave an ED50 in assay [4] of 31.4 mg/kg. For the same molecule, the Sleeping time in assay [1] amounted to 17.2 min. In assay [2], this molecule yielded an Activity of 0%.

As to `CCC[C@H](NC(=O)[C@@H]1CCC(=O)N1)C(=O)N[C@H](C(N)=O)[C@@H](C)CC` (HELM PEPTIDE1{[Glp].[Nva].I.[am]}$$$$V2.0), the inhibition entry in assay [5] was “Potentiating effect”. In addition, the Sleeping time in assay [1] turned out to be 47.7 min. This molecule also had an Activity in assay [2] of 0%.

In turn, `CC(C)C[C@H](NC(=O)[C@@H]1CCCC(=O)N1)C(=O)N1CCC[C@H]1C(N)=O` [POSATIRELIN] had an ED50 in assay [6] of 23.5 mg/kg. The Sleeping time in assay [1] stood at 16.4 min. Also, the Activity in assay [2] worked out at 2.7%.

In turn, `CCC[C@H](NC(=O)[C@@H]1CCCC(=O)N1)C(=O)N1CSC[C@H]1C(N)=O` displayed an ED50 in assay [4] of 60.3 mg/kg. The same molecule showed a Sleeping time in assay [1] of 23.6 min.

As to `CC(C)C[C@H](NC(=O)[C@@H]1CNC(=O)N1)C(=O)N1CCC[C@H]1C(N)=O`, the Sleeping time in assay [1] was determined as 25.8 min. The molecule also gave an Activity in assay [2] of 0%. Testing at 80 mg/kg in assay [3] gave an inhibition in vivo of 40%.

Consider `CC(=O)N1CCC[C@H]1C(=O)N[C@@H](CC(C)C)C(=O)N1CCC[C@H]1C(N)=O` (Ac-Pro-Leu-Pro-NH2), for which, in assay [1], the Sleeping time is recorded as 37.6 min. This molecule also showed an inhibition in vivo at 80 mg/kg in assay [3] of 0%.

`CCC[C@H](NC(=O)[C@@H]1CCCC(=O)N1)C(=O)N1CSC[C@@H]1C(N)=O`: in assay [7], the Activity entry is on record as “Slightly significant but not parallel”.

In the case of `CC(C)C[C@H](NC(=O)[C@@H]1CCC(=O)N1)C(=O)N1CCCC[C@H]1C(=O)O` (HELM PEPTIDE1{[Glp].L.[O=C(O)[C@@H]1CCCCN1[*:1]]}$$$$V2.0), in assay [1], the Sleeping time came to 33.3 min. Moreover, 80 mg/kg produced 20% inhibition in vivo in assay [3]. The Activity entry in assay [7] was “Slightly significant but not parallel”.

`CCC[C@H](NC(=O)[C@@H]1CCCC(=O)N1)C(=O)N1CCC[C@H]1C(N)=O` had an ED50 in assay [4] of 10.6 mg/kg. The molecule further returned a Sleeping time in assay [1] of 19.7 min. In addition, in assay [2], the Activity came out at 0%.

`CCC[C@H](NC(=O)[C@@H]1CCC(=O)N1)C(=O)N1CSC[C@H]1C(N)=O` (HELM PEPTIDE1{[Glp].[Nva].[O=C([C@@H]1CSCN1[*:1])[*:2]].[am]}$$$$V2.0) returned a 50% effective dose (ED50) in assay [4] of 56 mg/kg. The Sleeping time in assay [1] worked out at 26.4 min. The molecule further displayed an Activity in assay [2] of 0%.

With `CC(C)C[C@H](NC(=O)[C@@H]1CCC(=O)N1)C(=O)NCC(N)=O` (HELM PEPTIDE1{[Glp].L.G.[am]}$$$$V2.0), in assay [1], the Sleeping time was 35.8 min. The same molecule returned an inhibition in vivo at 80 mg/kg in assay [3] of 0%.

Consider `CC(C)C[C@H](NC(=O)[C@@H]1CCCN1)C(=O)N1CCC[C@H]1C(N)=O` (H-Pro-Leu-Pro-NH2), for which the Sleeping time in assay [1] amounted to 65.6 min. The molecule further yielded an inhibition in vivo at 80 mg/kg in assay [3] of 0%. Also, the Activity result in assay [7] is “Slightly significant but not parallel”.

`CCC[C@H](NC(=O)[C@@H]1CCC(=O)N1)C(=O)N[C@H](CCSC)C(N)=O` displayed a Sleeping time in assay [1] of 46.1 min. In addition, in assay [2], the Activity is on record as 0%. For the same molecule, in assay [3], at 80 mg/kg the inhibition in vivo was 20%.
